Reference: ChEMBL document CHEMBL1268928, “Design and synthesis of novel pyrimidine hydroxamic acid inhibitors of histone deacetylases” (Bioorg Med Chem Lett, 2010)
pIC50: −log10 of the molar value.

Legend:
Histone deacetylase = test: Inhibition of HDAC in human HeLa cell nuclear extracts by fluorimetric assay; format: protein assay
HCT-116 [1] = test: cells; format: functional; conditions: Homo sapiens, HCT-116, 72 h
HeLa = test: cells; format: functional; conditions: Homo sapiens, 72 h
U-937 = test: cells; format: functional; conditions: Homo sapiens, U-937, 72 h
HuT78 = test: cells; format: functional; conditions: Homo sapiens, HuT78, 72 h
[2] = Metabolic stability in human liver microsomes at 10 uM after 30 mins; format: ADME, Microsome; conditions: read-out: Stability
In short: (§1)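 Compound at 10 µM incubated with human or mouse liver microsomes. Read-out is the percentage of parent remaining after 30 min.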

[3] = Metabolic stability in mouse liver microsomes at 10 uM after 30 mins; format: ADME, Microsome; conditions: read-out: Stability; in short: as §1
[4] = Apparent permeability of the compound by PAMPA assay; format: ADME
Cytochrome P450 1A2 = target: T1, Cytochrome P450 1A2 (Homo sapiens, UniProt P05177); test: Inhibition of CYP1A2 at 50 uM; format: ADME
T1 sequence (P05177 whole entry): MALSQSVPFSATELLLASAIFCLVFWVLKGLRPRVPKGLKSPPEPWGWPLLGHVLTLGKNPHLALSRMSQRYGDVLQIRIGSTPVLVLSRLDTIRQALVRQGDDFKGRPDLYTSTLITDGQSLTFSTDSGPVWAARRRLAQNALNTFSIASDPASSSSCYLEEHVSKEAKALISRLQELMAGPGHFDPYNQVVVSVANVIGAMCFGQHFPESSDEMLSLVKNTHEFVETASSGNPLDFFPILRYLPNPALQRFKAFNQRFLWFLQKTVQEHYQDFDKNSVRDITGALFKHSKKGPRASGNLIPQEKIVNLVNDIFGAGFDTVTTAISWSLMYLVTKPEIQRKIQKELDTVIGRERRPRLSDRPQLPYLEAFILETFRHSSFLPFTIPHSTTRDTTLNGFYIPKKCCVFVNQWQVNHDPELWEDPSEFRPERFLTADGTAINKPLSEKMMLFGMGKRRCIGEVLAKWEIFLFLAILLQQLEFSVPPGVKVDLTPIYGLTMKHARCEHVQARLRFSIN

Cytochrome P450 2A6 = target: T2, Cytochrome P450 2A6 (Homo sapiens, UniProt P11509); test: Inhibition of CYP2A6 at 50 uM; format: ADME
T2 sequence (P11509 whole entry): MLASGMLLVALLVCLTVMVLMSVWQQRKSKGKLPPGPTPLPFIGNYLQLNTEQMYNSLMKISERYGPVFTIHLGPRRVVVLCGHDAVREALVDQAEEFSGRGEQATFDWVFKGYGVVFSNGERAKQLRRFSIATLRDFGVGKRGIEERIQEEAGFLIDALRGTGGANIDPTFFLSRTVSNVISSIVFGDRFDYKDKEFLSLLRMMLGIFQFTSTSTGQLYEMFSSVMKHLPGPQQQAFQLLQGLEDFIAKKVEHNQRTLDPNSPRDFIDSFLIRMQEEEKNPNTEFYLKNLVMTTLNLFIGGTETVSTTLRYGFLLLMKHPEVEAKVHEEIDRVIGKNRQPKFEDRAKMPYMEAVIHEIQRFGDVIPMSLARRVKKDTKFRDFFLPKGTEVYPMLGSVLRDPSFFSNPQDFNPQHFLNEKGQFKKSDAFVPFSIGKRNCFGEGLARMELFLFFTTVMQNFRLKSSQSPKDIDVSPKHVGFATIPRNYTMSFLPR

Cytochrome P450 2C8 = target: T3, Cytochrome P450 2C8 (Homo sapiens, UniProt P10632); test: Inhibition of CYP2C8 at 50 uM; format: ADME
T3 sequence (P10632 whole entry): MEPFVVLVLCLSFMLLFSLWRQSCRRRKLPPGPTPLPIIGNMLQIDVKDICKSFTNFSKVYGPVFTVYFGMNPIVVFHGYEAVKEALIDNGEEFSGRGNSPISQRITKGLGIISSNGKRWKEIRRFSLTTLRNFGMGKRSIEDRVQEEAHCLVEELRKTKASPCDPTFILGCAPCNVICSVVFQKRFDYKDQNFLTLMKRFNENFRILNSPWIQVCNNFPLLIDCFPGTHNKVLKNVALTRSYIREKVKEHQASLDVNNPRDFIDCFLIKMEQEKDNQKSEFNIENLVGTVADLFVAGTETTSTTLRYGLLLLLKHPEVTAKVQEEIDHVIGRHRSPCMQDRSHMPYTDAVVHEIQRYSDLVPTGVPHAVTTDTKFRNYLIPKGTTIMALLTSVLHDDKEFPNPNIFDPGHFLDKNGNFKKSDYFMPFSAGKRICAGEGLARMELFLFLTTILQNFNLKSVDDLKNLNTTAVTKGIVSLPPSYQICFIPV

Cytochrome P450 2C19 = Cytochrome P450 2C19 (Homo sapiens, UniProt P33261); test: Inhibition of CYP2C19 at 50 uM; format: ADME
Cytochrome P450 3A4 = Cytochrome P450 3A4 (Homo sapiens, UniProt P08684); test: Inhibition of CYP3A4 at 50 uM; format: ADME
Cytochrome P450 2D6 = Cytochrome P450 2D6 (Homo sapiens, UniProt P10635); test: Inhibition of CYP2D6 at 50 uM; format: ADME
[5] = target: Voltage-gated inwardly rectifying potassium channel KCNH2 (Homo sapiens, UniProt Q12809); test: Inhibition of human ERG channel
[6] = Oral bioavailability in CD1 mouse at 3 mg/kg; format: ADME, organism-based; conditions: in vivo
In short: (§2)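 Cassette PK study in CD1 mice, dosed 3 mg/kg po and 1 mg/kg iv. Cmax was measured in plasma and spleen, and oral bioavailability F was derived.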

[7] = Cmax in CD1 mouse spleen at 3 mg/kg, po or 1 mg/kg, iv; format: ADME, organism-based; in short: as §2
[8] = Cmax in CD1 mouse plasma at 3 mg/kg, po or 1 mg/kg, iv; format: ADME, organism-based; in short: as §2
HCT-116 [9] = test: Antitumor activity against human HCT116 cells xenografted in CrTac:NCr-Fox1 (nu) athymic mouse assessed as tumor weight at 50 mg/kg, po qd for 16 days relative to untreated control; format: functional
In short: (§3)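 Female athymic mice (n = 14) bearing established bilateral HCT116 colon carcinoma xenografts; oral dosing once daily for 16 days at 50 mg/kg. Read-outs are final tumour weight and mean tumour volume, each relative to control. Body weight was monitored.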

HCT-116 [10] = test: Antitumor activity against human HCT116 cells xenografted in CrTac:NCr-Fox1 (nu) athymic mouse assessed as tumor volume at 50 mg/kg, po qd for 16 days relative to untreated control; format: functional; in short: as §3
[11] = Drug level in tumor of human HCT116 cells xenografted in CrTac:NCr-Fox1 (nu) athymic mouse at 50 mg/kg, po qd for 16 days measured after 4 hrs; format: ADME, organism-based, Neoplasm, HCT-116; design: dose 50 mg/kg, route oral; conditions: in vivo
In short: (§4)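 Tissue levels measured in female athymic mice bearing bilateral HCT116 xenografts after oral 50 mg/kg once daily for 16 days. Sampled at 0.5, 1 and 4 h post dose. Plasma is reported in nM; tumour and spleen in nmol/kg. The 1 h values are the mean of three samples; 0.5 and 4 h values are means of two.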

[12] = Drug level in tumor of human HCT116 cells xenografted in CrTac:NCr-Fox1 (nu) athymic mouse at 50 mg/kg, po qd for 16 days measured after 1 hr; format: ADME, organism-based, Neoplasm, HCT-116; design: dose 50 mg/kg, route oral; conditions: in vivo; in short: as §4
[13] = Drug level in tumor of human HCT116 cells xenografted in CrTac:NCr-Fox1 (nu) athymic mouse at 50 mg/kg, po qd for 16 days measured after 0.5 hrs; format: ADME, organism-based, Neoplasm, HCT-116; design: dose 50 mg/kg, route oral; conditions: in vivo; in short: as §4
Spleen [14] = test: Drug level in spleen of human HCT116 cells xenografted in CrTac:NCr-Fox1 (nu) athymic mouse at 50 mg/kg, po qd for 16 days measured after 0.5 hrs; format: ADME, organism-based, HCT-116; design: dose 50 mg/kg, route oral; conditions: in vivo; in short: as §4
Spleen [15] = test: Drug level in spleen of human HCT116 cells xenografted in CrTac:NCr-Fox1 (nu) athymic mouse at 50 mg/kg, po qd for 16 days measured after 1 hr; format: ADME, organism-based, HCT-116; design: dose 50 mg/kg, route oral; conditions: in vivo; in short: as §4
Spleen [16] = test: Drug level in spleen of human HCT116 cells xenografted in CrTac:NCr-Fox1 (nu) athymic mouse at 50 mg/kg, po qd for 16 days measured after 4 hrs; format: ADME, organism-based, HCT-116; design: dose 50 mg/kg, route oral; conditions: in vivo; in short: as §4
[17] = Drug level in plasma of human HCT116 cells xenografted in CrTac:NCr-Fox1 (nu) athymic mouse at 50 mg/kg, po qd for 16 days measured after 1 hr; format: ADME, organism-based, HCT-116; design: dose 50 mg/kg, route oral; conditions: read-out: Drug uptake; in short: as §4
[18] = Drug level in plasma of human HCT116 cells xenografted in CrTac:NCr-Fox1 (nu) athymic mouse at 50 mg/kg, po qd for 16 days measured after 4 hrs; format: ADME, organism-based, HCT-116; design: dose 50 mg/kg, route oral; conditions: read-out: Drug uptake; in short: as §4
[19] = Permeability from basolateral to apical side in human Caco-2 cells; format: ADME, cell-based; conditions: read-out: permeability
Mus musculus [20] = test: Inhibition of HDAC in tumor tissue of human HCT116 cells xenografted CrTac:NCr-Fox1 (nu) athymic mouse assessed as increase in histone H3 acetylation at 50 mg/kg, po qd for 16 days measured 1 hr post dose by Western blot relative to untreated control; format: functional, HCT-116
In short: (§5)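 Female athymic nude mice bearing established bilateral HCT116 colon carcinoma xenografts (n = 14), dosed orally once daily for 16 days at 50 mg/kg. Tumour tissue taken after the final dose; histone H3 acetylation by Western blot with anti-acetylated H3 antibody. Band intensity by densitometry, normalised to GAPDH, and expressed as % of DMSO controls. One animal per value, n = 1–3.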

Mus musculus [21] = test: Inhibition of HDAC in human HCT116 cells xenografted CrTac:NCr-Fox1 (nu) athymic mouse assessed as increase in histone H3 acetylation at 50 mg/kg, po qd for 16 days measured 4 hrs post dose by Western blot relative to untreated control; format: functional, HCT-116; in short: as §5

Sequence of Cytochrome P450 3A4 (P08684 whole entry): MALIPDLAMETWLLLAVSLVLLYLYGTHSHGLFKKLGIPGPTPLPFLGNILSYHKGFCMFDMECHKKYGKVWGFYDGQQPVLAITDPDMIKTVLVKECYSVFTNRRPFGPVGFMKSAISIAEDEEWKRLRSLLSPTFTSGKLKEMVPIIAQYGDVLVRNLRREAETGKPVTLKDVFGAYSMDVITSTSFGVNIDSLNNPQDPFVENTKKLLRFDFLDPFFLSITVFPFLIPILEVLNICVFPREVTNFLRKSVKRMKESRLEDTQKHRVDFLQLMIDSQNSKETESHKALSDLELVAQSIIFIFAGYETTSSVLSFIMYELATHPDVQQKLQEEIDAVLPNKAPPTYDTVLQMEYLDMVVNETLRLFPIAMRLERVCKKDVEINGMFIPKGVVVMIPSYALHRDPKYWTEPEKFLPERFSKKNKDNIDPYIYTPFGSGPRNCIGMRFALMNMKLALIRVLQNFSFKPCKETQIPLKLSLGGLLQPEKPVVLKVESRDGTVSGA
Sequence of Voltage-gated inwardly rectifying potassium channel KCNH2 (Q12809 whole entry): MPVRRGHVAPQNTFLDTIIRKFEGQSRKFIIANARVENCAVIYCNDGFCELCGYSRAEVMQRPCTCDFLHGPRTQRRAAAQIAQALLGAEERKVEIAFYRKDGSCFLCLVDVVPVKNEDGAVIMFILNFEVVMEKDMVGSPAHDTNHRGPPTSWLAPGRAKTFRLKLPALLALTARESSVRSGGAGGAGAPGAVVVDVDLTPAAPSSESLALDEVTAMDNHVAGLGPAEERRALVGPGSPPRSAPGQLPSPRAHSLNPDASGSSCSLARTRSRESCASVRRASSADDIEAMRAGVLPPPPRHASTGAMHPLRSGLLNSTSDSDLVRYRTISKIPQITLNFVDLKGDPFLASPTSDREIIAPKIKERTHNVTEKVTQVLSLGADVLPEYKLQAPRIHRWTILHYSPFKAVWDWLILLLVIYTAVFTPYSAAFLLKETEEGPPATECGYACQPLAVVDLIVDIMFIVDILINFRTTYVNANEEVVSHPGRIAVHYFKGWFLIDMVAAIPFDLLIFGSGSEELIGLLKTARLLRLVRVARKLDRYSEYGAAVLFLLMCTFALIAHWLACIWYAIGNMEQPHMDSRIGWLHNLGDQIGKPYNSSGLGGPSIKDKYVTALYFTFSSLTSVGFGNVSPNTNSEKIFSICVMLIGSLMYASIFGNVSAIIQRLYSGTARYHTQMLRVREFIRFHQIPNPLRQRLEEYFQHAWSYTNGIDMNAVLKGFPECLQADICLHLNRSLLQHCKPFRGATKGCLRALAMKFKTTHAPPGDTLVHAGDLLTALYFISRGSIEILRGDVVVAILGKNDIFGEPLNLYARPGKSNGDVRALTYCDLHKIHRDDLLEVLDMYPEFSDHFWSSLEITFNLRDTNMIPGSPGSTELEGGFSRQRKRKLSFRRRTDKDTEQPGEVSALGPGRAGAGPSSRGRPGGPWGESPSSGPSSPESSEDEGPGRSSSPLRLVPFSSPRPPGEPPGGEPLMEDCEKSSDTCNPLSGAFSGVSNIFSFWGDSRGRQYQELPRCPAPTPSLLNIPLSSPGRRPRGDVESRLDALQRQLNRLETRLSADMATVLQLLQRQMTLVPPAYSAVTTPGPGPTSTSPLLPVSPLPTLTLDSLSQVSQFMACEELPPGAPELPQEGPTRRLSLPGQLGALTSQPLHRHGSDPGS
Sequence of Cytochrome P450 2C19 (P33261 whole entry): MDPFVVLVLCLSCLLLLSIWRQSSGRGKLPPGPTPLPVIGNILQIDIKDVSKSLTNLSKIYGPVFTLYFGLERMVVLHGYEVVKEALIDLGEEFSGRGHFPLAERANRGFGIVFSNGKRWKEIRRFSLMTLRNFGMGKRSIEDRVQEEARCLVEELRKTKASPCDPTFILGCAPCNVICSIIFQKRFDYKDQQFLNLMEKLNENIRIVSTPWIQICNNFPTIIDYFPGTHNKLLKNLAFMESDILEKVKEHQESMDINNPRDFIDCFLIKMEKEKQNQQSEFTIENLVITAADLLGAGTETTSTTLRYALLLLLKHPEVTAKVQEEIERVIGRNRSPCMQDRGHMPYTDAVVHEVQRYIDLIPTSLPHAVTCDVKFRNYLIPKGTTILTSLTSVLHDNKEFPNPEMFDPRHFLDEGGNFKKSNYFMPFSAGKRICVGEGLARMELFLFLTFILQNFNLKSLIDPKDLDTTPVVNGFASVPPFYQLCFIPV
Sequence of Cytochrome P450 2D6 (P10635 whole entry): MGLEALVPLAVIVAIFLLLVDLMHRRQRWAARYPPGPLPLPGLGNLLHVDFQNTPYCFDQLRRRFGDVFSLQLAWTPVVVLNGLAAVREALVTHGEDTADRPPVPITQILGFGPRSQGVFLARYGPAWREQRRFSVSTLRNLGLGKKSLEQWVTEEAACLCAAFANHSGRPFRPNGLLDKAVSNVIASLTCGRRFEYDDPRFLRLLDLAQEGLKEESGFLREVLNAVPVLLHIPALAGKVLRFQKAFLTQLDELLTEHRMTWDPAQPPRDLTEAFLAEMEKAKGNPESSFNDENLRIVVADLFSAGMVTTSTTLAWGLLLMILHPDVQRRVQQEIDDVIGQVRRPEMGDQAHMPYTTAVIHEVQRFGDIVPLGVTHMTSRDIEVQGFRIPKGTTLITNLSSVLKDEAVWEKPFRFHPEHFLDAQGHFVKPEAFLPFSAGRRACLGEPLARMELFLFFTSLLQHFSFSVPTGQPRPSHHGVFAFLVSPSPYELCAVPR

O=C(NO)c1cnc(N2C[C@@H]3CN(S(=O)(=O)c4ccc5ccccc5c4)C[C@@H]3C2)nc1
IC50 (Histone deacetylase): 64 nM
GI50 (HCT-116 [1]): 740 nM
GI50 (HeLa): 1130 nM
GI50 (U-937): 480 nM
GI50 (HuT78): 300 nM

O=C(NO)c1cnc(N2C[C@H]3CN(Cc4ccc(Cl)cc4)C[C@H]3C2)nc1
IC50 (Histone deacetylase): 42 nM
GI50 (HCT-116 [1]): 490 nM
GI50 (HeLa): 690 nM
GI50 (U-937): 230 nM
GI50 (HuT78): 190 nM

COc1ccc(CN2C[C@@H]3CN(c4ncc(C(=O)NO)cn4)C[C@@H]3C2)cc1
IC50 (Histone deacetylase): 95 nM
GI50 (HCT-116 [1]): 900 nM
GI50 (HeLa): 950 nM
GI50 (U-937): 550 nM
GI50 (HuT78): 290 nM

O=C(NO)c1cnc(N2C[C@H]3CN(Cc4ccc5ccccc5c4)C[C@H]3C2)nc1
IC50 (Histone deacetylase): 13 nM
GI50 (HCT-116 [1]): 120 nM
GI50 (HeLa): 260 nM
GI50 (U-937): 72 nM
GI50 (HuT78): 79 nM
remaining at 0.5 h, 10 µM [2]: 72%
remaining at 0.5 h, 10 µM [3]: 45%
Papp [4]: 0.5 ×10⁻⁶ cm/s
inhibition (INH) (Cytochrome P450 1A2): Not Active
inhibition (INH) (Cytochrome P450 2A6): Not Active
inhibition (INH) (Cytochrome P450 2C8): Not Active
inhibition (INH) (Cytochrome P450 2C19): Not Active
inhibition (INH) (Cytochrome P450 3A4): Not Active
pIC50 (Cytochrome P450 2D6): 5.00
pIC50 [5]: 5.39
bioavailability [6]: 15%
Cmax [7]: 218 ng/mL
Cmax [8]: 31 ng/mL
T/C (HCT-116 [9]): 80%
Activity (HCT-116 [10]): 28%
Drug uptake [11]: 154 nmol/kg
Drug uptake [12]: 215 nmol/kg
Drug uptake [13]: 80 nmol/kg
Drug uptake (Spleen [14]): 620 nmol/kg
Drug uptake (Spleen [15]): 1260 nmol/kg
Drug uptake (Spleen [16]): 500 nmol/kg
concentration at 1 h [17]: 14 nM
concentration at 4 h [18]: 25 nM
Papp B→A [19]: 9.4 ×10⁻⁶ cm/s
fold change (FC) (Mus musculus [20]): 2
fold change (FC) (Mus musculus [21]): 2
